Data taken from ChEMBL document CHEMBL4118021, “Studies of TAK1-centered polypharmacology with novel covalent TAK1 inhibitors” (Bioorg Med Chem, 2017).
Each block holds one compound with its values, some of them ahead of it. Activity calls are given as the source filed them. No cut-off for these calls is given here.

What was measured:
[1] = target: T1, Dual specificity mitogen-activated protein kinase kinase 3 (Homo sapiens) (UniProt P46734); assay: Binding affinity to MAP2K3 in human NCI-H23 cells at 1 uM by mass spectrometry based pull down assay; type: cell-based
T1 sequence (whole entry): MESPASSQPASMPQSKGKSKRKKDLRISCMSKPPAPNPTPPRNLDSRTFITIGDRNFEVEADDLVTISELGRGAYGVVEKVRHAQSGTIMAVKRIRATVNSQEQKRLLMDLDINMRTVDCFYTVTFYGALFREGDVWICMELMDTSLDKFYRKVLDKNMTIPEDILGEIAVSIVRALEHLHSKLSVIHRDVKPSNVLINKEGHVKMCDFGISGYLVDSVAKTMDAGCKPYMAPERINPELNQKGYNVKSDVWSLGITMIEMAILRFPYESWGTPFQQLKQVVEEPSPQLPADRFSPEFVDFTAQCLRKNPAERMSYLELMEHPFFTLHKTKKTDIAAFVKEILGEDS

[2] = target: Cytochrome c (Homo sapiens) (UniProt P99999); assay: Binding affinity to CYCS in human NCI-H358 cells at 1 uM by mass spectrometry based pull down assay; type: cell-based
Chain of Cytochrome c (Homo sapiens) (P99999 whole entry): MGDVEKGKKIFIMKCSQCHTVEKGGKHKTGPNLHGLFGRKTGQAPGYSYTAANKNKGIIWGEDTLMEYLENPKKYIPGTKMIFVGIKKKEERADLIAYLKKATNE

[3] = target: Medium-chain specific acyl-CoA dehydrogenase, mitochondrial (Homo sapiens) (UniProt P11310); assay: Binding affinity to ACADM in human NCI-H23 cells at 1 uM by mass spectrometry based pull down assay; type: cell-based
Chain of Medium-chain specific acyl-CoA dehydrogenase, mitochondrial (Homo sapiens) (P11310 whole entry): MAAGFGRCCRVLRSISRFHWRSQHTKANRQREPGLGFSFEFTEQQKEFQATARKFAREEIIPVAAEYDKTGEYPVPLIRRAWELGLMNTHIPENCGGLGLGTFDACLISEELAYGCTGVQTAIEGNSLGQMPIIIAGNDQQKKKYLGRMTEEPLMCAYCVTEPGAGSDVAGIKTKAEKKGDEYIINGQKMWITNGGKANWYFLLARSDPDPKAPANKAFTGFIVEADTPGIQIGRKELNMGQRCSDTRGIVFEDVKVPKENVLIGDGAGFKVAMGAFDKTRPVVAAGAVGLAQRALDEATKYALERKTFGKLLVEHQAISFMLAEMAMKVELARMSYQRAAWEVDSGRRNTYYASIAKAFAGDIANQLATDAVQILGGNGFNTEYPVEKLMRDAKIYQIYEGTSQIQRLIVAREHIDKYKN
Method in brief: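 NCI-H23 or NCI-H358 cells were grown and lysed. Lysates were incubated overnight at 4 °C with 1 μM biotinylated covalent probe or DMSO, then pulled down on streptavidin beads. Proteins were run on polyacrylamide gels and stained with Coomassie. Bands were excised, digested and identified by mass spectrometry.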

[4] = target: Cyclin-G-associated kinase (Homo sapiens) (UniProt O14976); assay: Binding affinity to GAK in human NCI-H358 cells at 1 uM by mass spectrometry based pull down assay; type: cell-based
[5] = target: TGF-beta-activated kinase 1 and MAP3K7-binding protein 1 (Homo sapiens) (UniProt Q15750); assay: Binding affinity to TAB1 in human NCI-H358 cells at 1 uM by mass spectrometry based pull down assay; type: cell-based
Chain of TGF-beta-activated kinase 1 and MAP3K7-binding protein 1 (Homo sapiens) (Q15750 whole entry): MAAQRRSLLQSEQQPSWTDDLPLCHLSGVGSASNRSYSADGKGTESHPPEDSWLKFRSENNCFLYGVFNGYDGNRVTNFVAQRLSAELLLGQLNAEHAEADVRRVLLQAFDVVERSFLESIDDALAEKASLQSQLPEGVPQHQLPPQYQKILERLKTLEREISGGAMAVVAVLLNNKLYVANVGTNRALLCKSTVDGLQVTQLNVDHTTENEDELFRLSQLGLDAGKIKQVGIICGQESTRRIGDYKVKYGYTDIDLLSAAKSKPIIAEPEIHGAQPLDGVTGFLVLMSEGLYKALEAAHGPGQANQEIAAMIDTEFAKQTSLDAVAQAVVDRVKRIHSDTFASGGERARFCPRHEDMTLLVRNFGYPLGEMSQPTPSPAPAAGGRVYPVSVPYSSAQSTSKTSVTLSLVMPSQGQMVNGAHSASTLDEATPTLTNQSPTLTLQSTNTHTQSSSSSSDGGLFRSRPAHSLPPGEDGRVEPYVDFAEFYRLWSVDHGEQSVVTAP

[6] = target: Membrane-associated progesterone receptor component 1 (Homo sapiens) (UniProt O00264); assay: Binding affinity to PGRMC1 in human NCI-H358 cells at 1 uM by mass spectrometry based pull down assay; type: cell-based
Chain of Membrane-associated progesterone receptor component 1 (Homo sapiens) (O00264 whole entry): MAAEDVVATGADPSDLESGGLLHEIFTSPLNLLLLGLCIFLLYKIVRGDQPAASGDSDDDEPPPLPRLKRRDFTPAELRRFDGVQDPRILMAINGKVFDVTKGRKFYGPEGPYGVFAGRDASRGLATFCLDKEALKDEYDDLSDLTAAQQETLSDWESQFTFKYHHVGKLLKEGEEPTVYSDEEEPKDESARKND

[7] = target: Casein kinase II subunit beta (Homo sapiens) (UniProt P67870); assay: Binding affinity to CSNK2B in human NCI-H23 cells at 1 uM by mass spectrometry based pull down assay; type: cell-based
Chain of Casein kinase II subunit beta (Homo sapiens) (P67870 whole entry): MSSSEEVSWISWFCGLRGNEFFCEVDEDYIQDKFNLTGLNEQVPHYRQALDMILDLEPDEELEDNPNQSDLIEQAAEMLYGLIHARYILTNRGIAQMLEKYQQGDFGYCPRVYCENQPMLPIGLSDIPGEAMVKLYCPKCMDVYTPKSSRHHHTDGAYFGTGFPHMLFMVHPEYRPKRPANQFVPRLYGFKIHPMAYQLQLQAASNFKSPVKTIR

[8] = target: Cancer-related nucleoside-triphosphatase (Homo sapiens) (UniProt Q9BSD7); assay: Binding affinity to NTPCR in human NCI-H23 cells at 1 uM by mass spectrometry based pull down assay; type: cell-based
Chain of Cancer-related nucleoside-triphosphatase (Homo sapiens) (Q9BSD7 whole entry): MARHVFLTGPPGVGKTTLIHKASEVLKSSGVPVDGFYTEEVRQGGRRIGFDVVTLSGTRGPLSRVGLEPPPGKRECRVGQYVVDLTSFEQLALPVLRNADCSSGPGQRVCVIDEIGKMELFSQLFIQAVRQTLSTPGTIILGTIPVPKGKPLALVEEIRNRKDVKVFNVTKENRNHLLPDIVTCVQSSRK

[9] = target: Ubiquitin-like modifier-activating enzyme 1 (Homo sapiens) (UniProt P22314); assay: Binding affinity to UBA1 in human NCI-H23 cells at 1 uM by mass spectrometry based pull down assay; type: cell-based
[10] = target: Ras GTPase-activating-like protein IQGAP1 (Homo sapiens) (UniProt P46940); assay: Binding affinity to IQGAP1 in human NCI-H23 cells at 1 uM by mass spectrometry based pull down assay; type: cell-based
[11] = target: Serine hydroxymethyltransferase, mitochondrial (Homo sapiens) (UniProt P34897); assay: Binding affinity to SHMT2 in human NCI-H358 cells at 1 uM by mass spectrometry based pull down assay; type: cell-based
Chain of Serine hydroxymethyltransferase, mitochondrial (Homo sapiens) (P34897 whole entry): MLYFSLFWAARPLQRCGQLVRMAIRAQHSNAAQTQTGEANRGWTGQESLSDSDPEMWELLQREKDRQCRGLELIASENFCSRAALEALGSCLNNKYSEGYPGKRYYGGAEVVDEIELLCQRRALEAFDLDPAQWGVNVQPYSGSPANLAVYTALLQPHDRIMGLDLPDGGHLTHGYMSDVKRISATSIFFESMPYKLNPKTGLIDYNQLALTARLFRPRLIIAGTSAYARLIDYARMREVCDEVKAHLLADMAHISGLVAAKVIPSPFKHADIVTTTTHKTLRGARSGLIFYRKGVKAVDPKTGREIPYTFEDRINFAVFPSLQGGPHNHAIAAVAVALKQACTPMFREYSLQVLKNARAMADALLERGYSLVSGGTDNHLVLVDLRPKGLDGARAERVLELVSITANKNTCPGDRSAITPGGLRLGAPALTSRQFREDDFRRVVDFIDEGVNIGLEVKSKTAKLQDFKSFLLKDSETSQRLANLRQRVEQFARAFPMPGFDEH

[12] = target: Protein NipSnap homolog 1 (Homo sapiens) (UniProt Q9BPW8); assay: Binding affinity to NIPSNAP1 in human NCI-H23 cells at 1 uM by mass spectrometry based pull down assay; type: cell-based
Chain of Protein NipSnap homolog 1 (Homo sapiens) (Q9BPW8 whole entry): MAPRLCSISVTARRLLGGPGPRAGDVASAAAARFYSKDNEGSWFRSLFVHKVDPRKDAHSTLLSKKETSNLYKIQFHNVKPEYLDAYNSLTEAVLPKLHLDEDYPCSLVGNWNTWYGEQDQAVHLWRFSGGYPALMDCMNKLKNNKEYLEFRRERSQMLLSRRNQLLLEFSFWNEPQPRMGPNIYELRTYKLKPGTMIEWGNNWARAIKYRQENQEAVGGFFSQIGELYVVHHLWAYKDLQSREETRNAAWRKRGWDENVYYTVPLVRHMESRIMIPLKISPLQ

[13] = target: Lactoylglutathione lyase (Homo sapiens) (UniProt Q04760); assay: Binding affinity to GLO1 in human NCI-H23 cells at 1 uM by mass spectrometry based pull down assay; type: cell-based
Chain of Lactoylglutathione lyase (Homo sapiens) (Q04760 2-184 limits assumed): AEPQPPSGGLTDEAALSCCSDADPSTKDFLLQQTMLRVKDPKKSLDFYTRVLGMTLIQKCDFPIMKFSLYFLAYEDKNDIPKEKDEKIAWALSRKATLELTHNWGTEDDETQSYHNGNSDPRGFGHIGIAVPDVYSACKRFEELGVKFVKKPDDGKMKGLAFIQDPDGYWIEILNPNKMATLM

[14] = target: Monofunctional C1-tetrahydrofolate synthase, mitochondrial (Homo sapiens) (UniProt Q6UB35); assay: Binding affinity to MTHFD1L in human NCI-H358 cells at 1 uM by mass spectrometry based pull down assay; type: cell-based
[15] = target: Transcription intermediary factor 1-beta (Homo sapiens) (UniProt Q13263); assay: Binding affinity to TRIM28 in human NCI-H358 cells at 1 uM by mass spectrometry based pull down assay; type: cell-based
[16] = target: Inhibitor of nuclear factor kappa-B kinase subunit epsilon (Homo sapiens) (UniProt Q14164); assay: Inhibition of IKKe in human SKCO1 cells at 1 uM after 4 hrs using biotin labeled DIKPGNIMR probe by mass-spectrometric analysis relative to control; type: cell-based
[17] = target: T1, Dual specificity mitogen-activated protein kinase kinase 3 (Homo sapiens); assay: Inhibition of full length human MEK3 (1 to 318 residues) expressed in mammalian expression system assessed as enzyme activity at 10 uM by KINOMEScan assay relative to control; design: scale not given: the % may be the effect or the level left
Method in brief: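 In vitro ATP-site competition binding assay (KinomeScan) across a panel of 456 kinases. Compound was tested at 1 and 10 μM. The read-out is the binding inhibition score relative to control.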

[18] = target: Receptor-type tyrosine-protein kinase FLT3 (Homo sapiens) (UniProt P36888); assay: Inhibition of human FLT3 (592 to 969 residues) expressed in bacterial expression system assessed as enzyme activity at 1 uM by KINOMEScan assay relative to control; design: scale not given: the % may be the effect or the level left
Method in brief: (§1)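 In vitro ATP-site competition binding assay across a panel of 456 kinases, with compound tested at 1 and 10 μM.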

[19] = target: T2, Dual specificity mitogen-activated protein kinase kinase 6 (Homo sapiens) (UniProt P52564); assay: Inhibition of MAP2K6 in human SKCO1 cells at 1 uM after 4 hrs using biotin labeled DVKPSNVLINALGQVK probe by mass-spectrometric analysis relative to control; type: cell-based
T2 sequence (whole entry): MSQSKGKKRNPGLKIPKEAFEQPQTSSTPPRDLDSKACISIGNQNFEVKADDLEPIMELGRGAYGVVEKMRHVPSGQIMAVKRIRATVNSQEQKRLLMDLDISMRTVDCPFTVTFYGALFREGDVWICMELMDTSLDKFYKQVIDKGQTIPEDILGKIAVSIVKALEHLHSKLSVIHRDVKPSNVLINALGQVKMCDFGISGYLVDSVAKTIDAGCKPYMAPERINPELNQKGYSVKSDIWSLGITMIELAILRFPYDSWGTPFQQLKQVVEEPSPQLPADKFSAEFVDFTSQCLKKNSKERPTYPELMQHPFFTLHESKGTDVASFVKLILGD

[20] = target: Platelet-derived growth factor receptor alpha (Homo sapiens) (UniProt P16234); assay: Inhibition of human PDGFRA (575 to 1002 residues) expressed in mammalian expression system assessed as enzyme activity at 1 uM by KINOMEScan assay relative to control; design: scale not given: the % may be the effect or the level left; method in brief: as §1
[21] = target: Mast/stem cell growth factor receptor Kit (Homo sapiens) (UniProt P10721); assay: Inhibition of human KIT (571 to 952 residues) expressed in bacterial expression system assessed as enzyme activity at 1 uM by KINOMEScan assay relative to control; design: scale not given: the % may be the effect or the level left; method in brief: as §1
Chain of Mast/stem cell growth factor receptor Kit (Homo sapiens) (P10721 whole entry, the tested form may be a part): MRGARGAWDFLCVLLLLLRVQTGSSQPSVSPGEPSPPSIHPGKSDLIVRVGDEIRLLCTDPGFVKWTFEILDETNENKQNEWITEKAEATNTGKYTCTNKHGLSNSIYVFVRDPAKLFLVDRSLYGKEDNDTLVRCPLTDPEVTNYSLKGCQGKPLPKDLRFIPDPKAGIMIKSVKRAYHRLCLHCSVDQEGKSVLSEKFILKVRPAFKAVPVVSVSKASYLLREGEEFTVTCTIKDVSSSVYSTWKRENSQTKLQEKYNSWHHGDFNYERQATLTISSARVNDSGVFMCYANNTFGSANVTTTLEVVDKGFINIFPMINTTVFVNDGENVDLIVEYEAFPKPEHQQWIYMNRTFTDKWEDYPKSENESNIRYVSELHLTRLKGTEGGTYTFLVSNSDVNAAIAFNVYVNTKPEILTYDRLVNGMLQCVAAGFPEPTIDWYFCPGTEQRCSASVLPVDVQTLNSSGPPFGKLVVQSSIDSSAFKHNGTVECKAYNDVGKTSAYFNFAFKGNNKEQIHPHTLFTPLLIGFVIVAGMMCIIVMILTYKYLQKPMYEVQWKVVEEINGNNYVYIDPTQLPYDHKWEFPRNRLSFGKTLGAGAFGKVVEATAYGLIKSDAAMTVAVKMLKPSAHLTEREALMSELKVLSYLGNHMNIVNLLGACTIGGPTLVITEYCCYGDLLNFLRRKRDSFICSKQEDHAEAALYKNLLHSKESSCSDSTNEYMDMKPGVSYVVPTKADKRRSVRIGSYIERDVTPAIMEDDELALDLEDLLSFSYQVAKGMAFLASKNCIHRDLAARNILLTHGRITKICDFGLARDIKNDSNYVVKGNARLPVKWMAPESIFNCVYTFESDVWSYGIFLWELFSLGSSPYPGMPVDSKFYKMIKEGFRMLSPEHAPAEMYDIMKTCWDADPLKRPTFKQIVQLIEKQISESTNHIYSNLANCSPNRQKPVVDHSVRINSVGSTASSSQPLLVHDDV

[22] = target: Hepatocyte growth factor receptor (Homo sapiens) (UniProt P08581); assay: Inhibition of MET in human SKCO1 cells at 1 uM after 4 hrs using biotin labeled TGAKLPVK probe by mass-spectrometric analysis relative to control; type: cell-based
Chain of Hepatocyte growth factor receptor (Homo sapiens) (P08581 whole entry): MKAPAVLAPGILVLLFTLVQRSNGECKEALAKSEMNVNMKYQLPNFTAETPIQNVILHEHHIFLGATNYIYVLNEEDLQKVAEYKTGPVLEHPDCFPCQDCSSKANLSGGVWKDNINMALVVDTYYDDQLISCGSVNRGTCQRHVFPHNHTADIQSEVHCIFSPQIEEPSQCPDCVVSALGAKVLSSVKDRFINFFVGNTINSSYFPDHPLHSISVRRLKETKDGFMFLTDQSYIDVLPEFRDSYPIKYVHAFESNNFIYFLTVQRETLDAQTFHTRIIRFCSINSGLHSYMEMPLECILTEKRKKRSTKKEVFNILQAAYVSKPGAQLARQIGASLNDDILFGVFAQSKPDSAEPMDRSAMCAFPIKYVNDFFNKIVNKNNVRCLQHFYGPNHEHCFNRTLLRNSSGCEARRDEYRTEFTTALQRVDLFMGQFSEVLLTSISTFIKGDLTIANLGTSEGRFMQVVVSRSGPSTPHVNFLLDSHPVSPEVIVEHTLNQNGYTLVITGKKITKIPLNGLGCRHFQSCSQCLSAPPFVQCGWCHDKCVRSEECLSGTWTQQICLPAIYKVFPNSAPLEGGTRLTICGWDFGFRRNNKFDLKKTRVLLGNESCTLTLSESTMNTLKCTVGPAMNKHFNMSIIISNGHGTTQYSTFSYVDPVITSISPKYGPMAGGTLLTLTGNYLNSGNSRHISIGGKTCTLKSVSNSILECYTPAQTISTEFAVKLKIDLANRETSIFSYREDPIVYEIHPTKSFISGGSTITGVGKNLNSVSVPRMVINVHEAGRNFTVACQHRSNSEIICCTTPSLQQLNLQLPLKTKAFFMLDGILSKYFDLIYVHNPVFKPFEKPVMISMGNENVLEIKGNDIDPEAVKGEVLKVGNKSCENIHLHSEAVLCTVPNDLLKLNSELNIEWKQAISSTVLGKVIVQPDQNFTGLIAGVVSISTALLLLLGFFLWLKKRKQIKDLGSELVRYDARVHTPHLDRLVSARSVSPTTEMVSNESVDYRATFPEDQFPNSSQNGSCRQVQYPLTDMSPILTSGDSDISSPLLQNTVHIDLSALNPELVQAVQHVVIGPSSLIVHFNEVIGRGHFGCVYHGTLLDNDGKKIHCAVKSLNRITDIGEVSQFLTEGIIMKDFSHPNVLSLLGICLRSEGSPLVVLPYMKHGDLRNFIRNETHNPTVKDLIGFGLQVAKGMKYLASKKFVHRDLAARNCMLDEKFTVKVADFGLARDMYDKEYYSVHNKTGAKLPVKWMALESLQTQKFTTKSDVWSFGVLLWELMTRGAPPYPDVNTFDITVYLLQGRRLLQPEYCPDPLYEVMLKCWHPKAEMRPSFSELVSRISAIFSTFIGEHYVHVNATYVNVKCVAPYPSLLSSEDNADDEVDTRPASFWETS

Activity [1]: Active | Activity [2]: Active | Activity [3]: Active | Activity [4]: Active | Activity [5]: Active | Activity [6]: Active | Activity [7]: Active | Activity [8]: Active | Activity [9]: Active | Activity [10]: Active | Activity [11]: Active | Activity [12]: Active | Activity [13]: Active | Activity [14]: Active | Activity [15]: Active
Compound: C=CC(=O)Nc1ccccc1Nc1nc(Nc2ccc(N3CCN(CCOCCOCCOCCNC(=O)CCCC[C@@H]4SC[C@@H]5NC(=O)N[C@@H]54)CC3)cc2)ncc1Cl

Compound: C=CC(=O)Nc1ccccc1Nc1nc(Nc2ccc(N3CCN(C)CC3)cc2)ncc1Cl
inhibition [16]: 59.3%

Compound: COc1cc(O)c2c(c1)/C=C/C[C@H](O)[C@H](O)C(=O)/C=C\C[C@H](C)OC2=O
Activity [17]: 1.4% | Activity [18]: 4.2% | inhibition [19]: 54.2% | Activity [20]: 44% | Activity [21]: 20%

Compound: C=CC(=O)Nc1ccccc1Oc1nc(Nc2cnn(CCOC)c2)ncc1Cl
inhibition [22]: -1.9%
